In ChEMBL document CHEMBL1145402, “Discovery of potent and muscle selective androgen receptor modulators through scaffold modifications” (J Med Chem, 2007):
≈ marks a conversion by molar mass, not a printed value.

Columns and labels:
[1] = target: T1, Androgen receptor (Homo sapiens, UniProt P10275); assay: Displacement of [3H]DHT from androgen receptor expressed in MDA-MB-453 cells; assay type: cell-based
T1 sequence (P10275 whole entry): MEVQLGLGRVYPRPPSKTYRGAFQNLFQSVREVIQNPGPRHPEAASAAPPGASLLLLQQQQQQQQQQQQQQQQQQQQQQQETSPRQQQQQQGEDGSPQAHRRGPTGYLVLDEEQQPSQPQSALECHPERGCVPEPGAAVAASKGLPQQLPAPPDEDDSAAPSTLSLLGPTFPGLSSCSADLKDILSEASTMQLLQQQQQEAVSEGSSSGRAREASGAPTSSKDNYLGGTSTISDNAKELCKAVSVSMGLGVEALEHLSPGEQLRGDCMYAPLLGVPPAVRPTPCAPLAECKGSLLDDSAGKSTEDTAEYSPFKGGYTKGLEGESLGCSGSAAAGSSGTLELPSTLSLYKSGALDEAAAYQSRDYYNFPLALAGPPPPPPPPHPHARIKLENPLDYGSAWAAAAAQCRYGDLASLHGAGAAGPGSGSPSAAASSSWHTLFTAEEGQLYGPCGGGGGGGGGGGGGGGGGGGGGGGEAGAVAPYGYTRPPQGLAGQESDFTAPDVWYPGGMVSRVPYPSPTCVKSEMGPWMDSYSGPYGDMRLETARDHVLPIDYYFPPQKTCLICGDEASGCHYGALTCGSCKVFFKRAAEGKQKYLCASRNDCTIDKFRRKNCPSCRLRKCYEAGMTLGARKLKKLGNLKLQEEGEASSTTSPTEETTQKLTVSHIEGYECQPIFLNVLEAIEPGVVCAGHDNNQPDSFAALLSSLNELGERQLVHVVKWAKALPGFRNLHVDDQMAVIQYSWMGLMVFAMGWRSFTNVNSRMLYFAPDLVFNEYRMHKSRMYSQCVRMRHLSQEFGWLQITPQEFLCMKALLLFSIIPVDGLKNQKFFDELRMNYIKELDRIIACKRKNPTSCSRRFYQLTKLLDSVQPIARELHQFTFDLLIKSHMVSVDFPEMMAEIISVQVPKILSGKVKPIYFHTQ

[2] = target: T1, Androgen receptor; assay: Agonist activity at androgen receptor expressed in C2C12 mouse cells by luciferase reporter transactivation assay; assay type: functional, cell-based
[3] = test system: Rattus norvegicus; assay: Stimulation of ventral prostate tissue weight in Sprague-Dawley rat at 1 mg/kg, po after 14 days; assay type: functional, Prostate gland
Procedure, shortened: (§1)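 Mature male rats were castrated two weeks before treatment. Compound was given […] once daily for two weeks, then levator ani muscle and ventral prostate were weighed. Weights are expressed as percent of a sham-operated, vehicle-treated intact control group, ±SEM.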

[4] = AUC(0-4h) in Sprague-Dawley rat at 10 mg/kg; assay type: ADME, organism-based; design: time < 5 hr, dose 10 mg/kg; settings: plasma
[5] = (§2) Cmax in Sprague-Dawley rat at 10 mg/kg, po; assay type: ADME, organism-based; design: dose 10 mg/kg, route oral; settings: in vivo
[6] = test system: Rattus norvegicus; assay: Stimulation of levator ani muscle weight in Sprague-Dawley rat at 1 mg/kg, po after 14 days; assay type: functional; procedure, shortened: as §1
[7] = Aqueous solubility of the compound; assay type: physicochemical
[8] = test system: Rattus norvegicus; assay: Stimulation of levator ani muscle weight in Sprague-Dawley rat at 0.01 mg/kg, po after 14 days; assay type: functional
[9] = test system: Rattus norvegicus; assay: Stimulation of ventral prostate tissue weight in Sprague-Dawley rat at 0.01 mg/kg, po after 14 days; assay type: functional, Prostate gland
[10] = test system: Rattus norvegicus; assay: Stimulation of levator ani muscle weight in Sprague-Dawley rat at 3 mg/kg, po after 14 days; assay type: functional; procedure, shortened: as §1
[11] = test system: Rattus norvegicus; assay: Stimulation of ventral prostate tissue weight in Sprague-Dawley rat at 3 mg/kg, po after 14 days; assay type: functional, Prostate gland; procedure, shortened: as §1
[12] = target: Cytochrome P450 2C19 (Homo sapiens, UniProt P33261); assay: Inhibition of CYP2C19; assay type: ADME
[13] = target: Cytochrome P450 2D6 (Homo sapiens, UniProt P10635); assay: Inhibition of CYP2D6; assay type: ADME
[14] = Clearance in Sprague-Dawley rat at 10 mg/kg, po and 5 mg/kg, iv; assay type: ADME, organism-based; settings: in vivo
Procedure, shortened: (§3)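 Rat pharmacokinetics used 5 mg/kg i.v. and 10 mg/kg p.o. dosing. Oral bioavailability (F%), half-life, oral Tmax and total body clearance were derived from plasma concentrations.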

[15] = target: T2, Sex hormone-binding globulin (Homo sapiens, UniProt P04278); assay: Binding affinity to SHBG
T2 sequence (P04278 whole entry): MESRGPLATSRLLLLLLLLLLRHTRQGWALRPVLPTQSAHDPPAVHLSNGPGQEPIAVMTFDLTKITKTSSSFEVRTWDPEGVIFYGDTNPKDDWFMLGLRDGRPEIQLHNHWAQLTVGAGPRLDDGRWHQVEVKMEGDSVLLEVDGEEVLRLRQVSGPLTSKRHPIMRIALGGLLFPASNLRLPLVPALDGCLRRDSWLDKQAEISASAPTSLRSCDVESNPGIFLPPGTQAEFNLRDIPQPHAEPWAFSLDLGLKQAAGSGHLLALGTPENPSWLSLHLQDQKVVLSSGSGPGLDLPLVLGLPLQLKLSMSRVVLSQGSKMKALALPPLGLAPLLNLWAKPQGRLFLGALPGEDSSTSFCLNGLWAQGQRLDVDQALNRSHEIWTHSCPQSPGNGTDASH

[16] = target: hERG (Homo sapiens, UniProt Q12809); assay: Inhibition of hERG at 30 uM by patch clamp method; assay type: toxicity
[17] = Bioavailability in Sprague-Dawley rat at 10 mg/kg, po; assay type: ADME, organism-based; settings: in vivo; procedure, shortened: as §3
[18] = Half life in Sprague-Dawley rat at 10 mg/kg, po and 5 mg/kg, iv; assay type: ADME, organism-based; settings: in vivo; procedure, shortened: as §3
[19] = target: T3, Aromatase (Homo sapiens, UniProt P11511); assay: Inhibition of aromatase
T3 sequence (P11511 whole entry): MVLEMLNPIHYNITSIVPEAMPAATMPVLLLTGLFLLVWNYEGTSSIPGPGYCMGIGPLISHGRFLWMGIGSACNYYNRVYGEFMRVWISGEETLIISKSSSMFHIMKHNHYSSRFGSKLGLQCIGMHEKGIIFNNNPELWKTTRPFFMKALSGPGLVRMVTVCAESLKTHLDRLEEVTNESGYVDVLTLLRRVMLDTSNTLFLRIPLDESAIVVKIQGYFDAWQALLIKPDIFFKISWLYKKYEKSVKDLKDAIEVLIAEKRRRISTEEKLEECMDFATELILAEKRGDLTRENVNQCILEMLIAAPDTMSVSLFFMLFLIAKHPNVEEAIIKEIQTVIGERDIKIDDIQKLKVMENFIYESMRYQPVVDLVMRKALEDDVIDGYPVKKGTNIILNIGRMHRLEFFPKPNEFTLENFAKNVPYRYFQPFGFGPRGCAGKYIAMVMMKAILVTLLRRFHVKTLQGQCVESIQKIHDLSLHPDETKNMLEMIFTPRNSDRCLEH

[20] = Binding affinity to progesterone receptor; design: species or system Homo sapiens
[21] = as §2; assay type: ADME, organism-based; design: dose 10 mg/kg, route oral; settings: in vivo; remark: listed apart in the source
[22] = Toxicity against human hepatocyte; assay type: cell-based; settings: hepatocytes
[23] = target: Cytochrome P450 2C9 (Homo sapiens, UniProt P11712); assay: Inhibition of CYP2C9; assay type: ADME
[24] = target: Estrogen receptor (Homo sapiens, UniProt P03372); assay: Binding affinity to ERalpha
[25] = target: T4, Cytochrome P450 1A2 (Homo sapiens, UniProt P05177); assay: Inhibition of CYP1A2; assay type: ADME
T4 sequence (P05177 whole entry): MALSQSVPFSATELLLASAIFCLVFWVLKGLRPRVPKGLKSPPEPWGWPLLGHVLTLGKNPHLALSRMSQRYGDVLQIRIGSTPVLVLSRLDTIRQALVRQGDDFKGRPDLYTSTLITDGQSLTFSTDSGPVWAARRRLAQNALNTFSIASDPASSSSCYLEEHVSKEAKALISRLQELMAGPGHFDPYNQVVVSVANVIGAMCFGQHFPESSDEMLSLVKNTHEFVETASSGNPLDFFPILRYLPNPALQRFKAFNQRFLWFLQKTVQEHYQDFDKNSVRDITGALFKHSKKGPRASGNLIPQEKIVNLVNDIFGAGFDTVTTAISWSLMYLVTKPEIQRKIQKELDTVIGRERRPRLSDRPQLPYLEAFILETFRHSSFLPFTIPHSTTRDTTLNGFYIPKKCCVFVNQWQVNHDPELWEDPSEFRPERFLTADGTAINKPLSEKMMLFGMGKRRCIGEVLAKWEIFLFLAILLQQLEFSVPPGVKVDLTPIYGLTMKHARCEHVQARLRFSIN

[26] = Tmax in Sprague-Dawley rat at 10 mg/kg, po; assay type: ADME, organism-based; design: dose 10 mg/kg, route oral; settings: in vivo; procedure, shortened: as §3
[27] = target: T5, Glucocorticoid receptor (Homo sapiens, UniProt P04150); assay: Binding affinity to glucocorticoid receptor
T5 sequence (P04150 whole entry): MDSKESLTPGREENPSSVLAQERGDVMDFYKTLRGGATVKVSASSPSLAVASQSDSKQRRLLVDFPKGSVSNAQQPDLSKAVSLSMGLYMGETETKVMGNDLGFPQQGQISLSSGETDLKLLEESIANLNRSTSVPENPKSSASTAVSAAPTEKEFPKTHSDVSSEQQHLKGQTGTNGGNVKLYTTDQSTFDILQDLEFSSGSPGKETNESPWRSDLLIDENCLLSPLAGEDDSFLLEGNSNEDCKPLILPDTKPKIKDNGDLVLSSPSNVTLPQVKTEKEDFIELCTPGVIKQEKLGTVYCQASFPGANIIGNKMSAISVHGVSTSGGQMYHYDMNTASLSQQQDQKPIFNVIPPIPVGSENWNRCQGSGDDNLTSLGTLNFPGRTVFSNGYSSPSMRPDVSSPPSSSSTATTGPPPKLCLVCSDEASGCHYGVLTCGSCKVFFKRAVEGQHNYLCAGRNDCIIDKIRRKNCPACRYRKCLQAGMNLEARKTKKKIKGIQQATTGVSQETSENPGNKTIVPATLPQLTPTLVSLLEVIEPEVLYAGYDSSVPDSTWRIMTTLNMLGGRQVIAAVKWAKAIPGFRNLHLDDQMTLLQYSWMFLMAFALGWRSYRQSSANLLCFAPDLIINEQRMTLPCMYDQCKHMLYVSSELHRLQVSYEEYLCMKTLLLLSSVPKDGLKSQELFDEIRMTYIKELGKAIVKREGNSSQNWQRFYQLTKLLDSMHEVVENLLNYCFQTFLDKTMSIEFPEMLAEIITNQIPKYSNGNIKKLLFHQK

[28] = target: Cytochrome P450 3A4 (Homo sapiens, UniProt P08684); assay: Inhibition of CYP3A4; assay type: ADME
Sequence of Cytochrome P450 3A4 (P08684 whole entry): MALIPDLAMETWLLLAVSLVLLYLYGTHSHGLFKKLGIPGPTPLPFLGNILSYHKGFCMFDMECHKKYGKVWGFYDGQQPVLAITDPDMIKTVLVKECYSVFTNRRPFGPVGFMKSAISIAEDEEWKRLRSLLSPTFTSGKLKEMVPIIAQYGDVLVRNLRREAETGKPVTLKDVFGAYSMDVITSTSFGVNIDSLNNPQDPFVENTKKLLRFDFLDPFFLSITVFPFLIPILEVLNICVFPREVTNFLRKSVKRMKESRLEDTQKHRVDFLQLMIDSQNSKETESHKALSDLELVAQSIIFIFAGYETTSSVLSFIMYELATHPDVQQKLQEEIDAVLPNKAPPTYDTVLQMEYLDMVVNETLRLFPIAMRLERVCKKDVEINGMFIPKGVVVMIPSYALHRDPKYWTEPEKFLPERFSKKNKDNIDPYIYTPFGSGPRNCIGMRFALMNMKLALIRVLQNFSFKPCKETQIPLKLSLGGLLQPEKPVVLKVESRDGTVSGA

Sequence of Cytochrome P450 2C9 (P11712 whole entry): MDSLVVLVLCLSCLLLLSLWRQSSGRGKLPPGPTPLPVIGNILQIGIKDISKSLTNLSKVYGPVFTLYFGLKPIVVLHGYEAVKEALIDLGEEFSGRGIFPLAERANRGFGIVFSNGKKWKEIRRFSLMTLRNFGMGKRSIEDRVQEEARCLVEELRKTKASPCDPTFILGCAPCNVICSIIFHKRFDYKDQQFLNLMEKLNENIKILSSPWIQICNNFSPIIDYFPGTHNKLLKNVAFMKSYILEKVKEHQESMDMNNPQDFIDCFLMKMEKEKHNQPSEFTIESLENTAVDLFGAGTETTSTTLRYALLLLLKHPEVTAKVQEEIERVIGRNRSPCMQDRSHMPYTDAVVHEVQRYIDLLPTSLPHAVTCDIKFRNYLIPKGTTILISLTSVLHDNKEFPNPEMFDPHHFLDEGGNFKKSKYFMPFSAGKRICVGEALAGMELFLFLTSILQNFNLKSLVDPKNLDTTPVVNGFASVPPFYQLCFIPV
Sequence of hERG (Q12809 whole entry): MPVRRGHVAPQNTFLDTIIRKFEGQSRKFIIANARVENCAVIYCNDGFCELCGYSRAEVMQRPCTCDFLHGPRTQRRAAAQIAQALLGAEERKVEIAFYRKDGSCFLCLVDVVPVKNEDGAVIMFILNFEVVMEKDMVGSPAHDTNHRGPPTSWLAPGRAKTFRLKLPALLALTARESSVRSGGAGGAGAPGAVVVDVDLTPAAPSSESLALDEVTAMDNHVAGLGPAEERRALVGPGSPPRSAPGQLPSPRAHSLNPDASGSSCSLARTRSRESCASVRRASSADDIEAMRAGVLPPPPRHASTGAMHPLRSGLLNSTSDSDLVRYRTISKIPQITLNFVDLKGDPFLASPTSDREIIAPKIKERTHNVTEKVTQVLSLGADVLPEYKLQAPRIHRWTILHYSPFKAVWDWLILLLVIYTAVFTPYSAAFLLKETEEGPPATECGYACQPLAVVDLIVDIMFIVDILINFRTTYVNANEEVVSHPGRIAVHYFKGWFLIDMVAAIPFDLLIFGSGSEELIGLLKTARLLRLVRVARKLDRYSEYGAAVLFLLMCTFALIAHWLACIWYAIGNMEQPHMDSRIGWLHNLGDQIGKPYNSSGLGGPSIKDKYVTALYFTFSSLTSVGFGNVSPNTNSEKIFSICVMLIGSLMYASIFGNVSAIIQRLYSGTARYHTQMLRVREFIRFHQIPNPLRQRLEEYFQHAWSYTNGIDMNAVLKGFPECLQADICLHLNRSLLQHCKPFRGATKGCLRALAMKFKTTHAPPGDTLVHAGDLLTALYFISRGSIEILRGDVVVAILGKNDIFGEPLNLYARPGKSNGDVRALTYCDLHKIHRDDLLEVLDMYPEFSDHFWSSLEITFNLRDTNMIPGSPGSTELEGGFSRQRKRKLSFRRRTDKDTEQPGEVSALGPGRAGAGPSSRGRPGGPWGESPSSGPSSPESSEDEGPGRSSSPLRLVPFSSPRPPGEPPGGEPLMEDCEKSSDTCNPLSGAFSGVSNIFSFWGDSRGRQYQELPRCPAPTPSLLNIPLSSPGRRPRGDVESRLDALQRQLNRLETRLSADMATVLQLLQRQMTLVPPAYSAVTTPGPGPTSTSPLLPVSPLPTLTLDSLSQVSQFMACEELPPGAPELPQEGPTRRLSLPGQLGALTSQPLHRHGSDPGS
Sequence of Cytochrome P450 2D6 (P10635 whole entry): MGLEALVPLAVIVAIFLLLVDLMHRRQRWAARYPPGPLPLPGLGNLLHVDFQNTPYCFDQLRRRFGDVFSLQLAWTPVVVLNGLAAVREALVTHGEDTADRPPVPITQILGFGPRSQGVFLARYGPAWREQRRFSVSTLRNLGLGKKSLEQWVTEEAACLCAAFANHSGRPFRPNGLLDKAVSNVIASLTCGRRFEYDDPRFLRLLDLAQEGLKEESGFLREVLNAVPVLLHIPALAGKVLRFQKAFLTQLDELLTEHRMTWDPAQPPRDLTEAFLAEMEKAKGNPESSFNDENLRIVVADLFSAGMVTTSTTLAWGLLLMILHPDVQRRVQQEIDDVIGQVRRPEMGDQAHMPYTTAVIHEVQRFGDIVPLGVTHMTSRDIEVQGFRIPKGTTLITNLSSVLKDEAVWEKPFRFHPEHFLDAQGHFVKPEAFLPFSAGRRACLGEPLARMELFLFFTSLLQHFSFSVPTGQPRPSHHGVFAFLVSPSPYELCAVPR
Sequence of Cytochrome P450 2C19 (P33261 whole entry): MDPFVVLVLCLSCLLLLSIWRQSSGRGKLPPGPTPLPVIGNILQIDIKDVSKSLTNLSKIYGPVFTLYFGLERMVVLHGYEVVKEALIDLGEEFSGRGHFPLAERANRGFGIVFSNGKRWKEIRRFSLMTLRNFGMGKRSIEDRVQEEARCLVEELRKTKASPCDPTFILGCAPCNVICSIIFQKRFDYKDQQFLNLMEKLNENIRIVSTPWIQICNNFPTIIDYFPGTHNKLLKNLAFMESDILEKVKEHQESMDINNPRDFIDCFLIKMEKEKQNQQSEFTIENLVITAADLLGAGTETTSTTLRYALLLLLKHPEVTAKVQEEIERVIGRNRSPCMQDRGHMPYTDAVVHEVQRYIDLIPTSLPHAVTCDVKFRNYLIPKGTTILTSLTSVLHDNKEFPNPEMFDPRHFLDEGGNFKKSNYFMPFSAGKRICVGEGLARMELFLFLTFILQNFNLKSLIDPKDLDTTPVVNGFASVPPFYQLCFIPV
Sequence of Estrogen receptor (P03372 whole entry, looked up): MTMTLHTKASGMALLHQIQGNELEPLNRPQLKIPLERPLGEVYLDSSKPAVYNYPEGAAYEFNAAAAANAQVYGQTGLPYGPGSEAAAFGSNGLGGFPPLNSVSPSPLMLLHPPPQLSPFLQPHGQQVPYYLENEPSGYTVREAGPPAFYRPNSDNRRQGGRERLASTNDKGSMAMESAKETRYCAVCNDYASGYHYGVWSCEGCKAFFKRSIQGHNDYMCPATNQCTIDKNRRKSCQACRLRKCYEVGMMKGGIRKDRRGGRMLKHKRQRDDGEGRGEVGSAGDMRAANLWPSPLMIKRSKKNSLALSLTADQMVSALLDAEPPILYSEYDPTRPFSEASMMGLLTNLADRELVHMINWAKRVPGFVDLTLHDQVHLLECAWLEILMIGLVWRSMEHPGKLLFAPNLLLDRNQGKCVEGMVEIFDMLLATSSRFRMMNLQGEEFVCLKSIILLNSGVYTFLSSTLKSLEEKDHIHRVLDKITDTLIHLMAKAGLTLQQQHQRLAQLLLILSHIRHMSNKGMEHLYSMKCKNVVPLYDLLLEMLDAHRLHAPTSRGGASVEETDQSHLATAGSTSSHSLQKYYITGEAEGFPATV

SMILES | Ki [1] [nM] | EC50 [2] [nM] | Activity [3] [%] | AUC(0-t) at 5 h [4] [µM·h] | Cmax [5] [nM] | Activity [6] [%] | solubility [7] [µg/mL] | other results
CC[C@H]1[C@@H]2[C@H](O)CCN2C(=O)N1c1ccc(C#N)c(Cl)c1C | 0.7 | 2.6 |  |  |  |  |  | 
Cc1c(N2C(=O)N3CC[C@@H](O)[C@H]3[C@@H]2C(F)(F)F)ccc(C#N)c1Cl | 1 | 2.9 | 3 | 1.18 | 819 | 40 |  | 
Cc1c(N2C(=O)N3CC[C@@H](O)[C@H]3[C@H]2C(F)(F)F)ccc(C#N)c1Cl | 2.2 | 2.1 | 1 | 0.63 | 245 | 30 | 1140 (≈ 3170 µM) | 
Cc1c(N2C(=O)[C@@H]3[C@H](O)CCN3C2=O)ccc(C#N)c1Cl |  |  |  | 8.8 | 6900 |  |  | Activity [8]: 59%; Activity [9]: 3%
Cc1c(N2C[C@@H]3[C@H](O)CCN3C2=O)ccc(C#N)c1Cl | 2 | 15 | 14 | 6.38 | 3970 | 66 | 245 (≈ 840 µM) | 
Cc1c(N2C(=O)N3CC[C@H](O)[C@H]3[C@@H]2C)ccc(C#N)c1Cl |  |  |  | 2.89 | 1620 |  | 613 (≈ 2000 µM) | Activity [10]: 44%; Activity [11]: 4%
CC[C@H]1[C@@H]2[C@@H](O)CCN2C(=O)N1c1ccc(C#N)c(Cl)c1C | 0.9 | 1.8 | 24 | 6.08 | 3100 | 101 | 242 (≈ 757 µM) | IC50 [12]: 7600 nM; IC50 [13]: > 40000 nM; clearance [14]: 58 mL/min/kg; Ki [15]: > 100000 nM; inhibition at 30 µM [16]: 6%; bioavailability [17]: 65%; half-life [18]: 5.5 h; IC50 [19]: > 100000 nM; Ki [20]: > 10000 nM; Cmax [21]: 2100 nM; IC50 [22]: > 200000 nM; IC50 [23]: > 40000 nM; Ki [24]: > 10000 nM; IC50 [25]: > 40000 nM; Tmax [26]: 0.8 h; Ki [27]: > 10000 nM; IC50 [28]: > 40000 nM
